The text below walks through data of publication PMC5570473 (Nature chemical biology, 2017).

As a reminder, the IC50 is the concentration needed to halve the response being measured. Low values mean greater potency in that assay, high ones weaker potency in that assay. By GI50 is commonly meant the concentration that inhibits growth by half. The term inhibition denotes the share of the control response that was lost under treatment.

The target of data set [1] is Rpn11 (Homo sapiens, UniProt O00487). Kind of data set: In vitro Rpn11 activity assay. The class given is biochemical. To be noted: for effect of Zn(cyclen)^2+ on IC50 for Rpn11: 100 μM Zn(cyclen)^2+ present.
Data set [2] concerns WT or nfe2l1^−/− MEF cells. The experiment in a line: Cell growth inhibition in WT versus Nrf1 knockout MEF cells. The conditions noted are these: 72 hours. The data set is classed as cell-based.
Data set [3] has as its system angiomotin K481 ubiquitination in 293T cells. Kind of data set: Quantitative ubiquitination site profiling. The data set is classed as cell-based, human. The conditions noted are these: 8 hours, 10 μM capzimin or 1 μM BTZ. An outline of the steps: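 SILAC-labelled HEK293T cells were grown in Arg/Lys-free DMEM with 10% dialysed FBS, 1 mM pyruvate and 10 mg/L proline. At 80–90% confluence they were treated 8 h with 10 μM test compound (n=3), 1 μM bortezomib (n=4) or DMSO. Cells were trypsinised and pooled from three plates per treatment. Lysates were trypsin-digested with NEM alkylation, K-ε-GlyGly peptides enriched by antibody, and analysed by LC-MS.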

The subject of data set [4] is Hela cells stably expressing Ub^G76V-GFP. The experiment in a line: Ub^G76V-GFP accumulation assay. The data set is classed as cell-based. The conditions noted are these: for accumulation of Ub^G76V-GFP: 5 μM, 4 hours.
Data set [5] has as its system A549 cells. The experiment in a line: Aggresome formation and clearance assay. The class given is cell-based, human. To be noted: for aggresome formation (ubiquitin, HDAC6, p62/SQSTM1 staining): 15 hours. The method, boiled down: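 A549 cells were loaded with 5 μM MG132 for 15 h, washed free of it, then held ± a range of test compound concentrations for 24 h. They were fixed in 4% paraformaldehyde, permeabilised with 0.2% Triton X-100, blocked in 5% FBS/0.1% Triton X-100, immunostained for ubiquitin, HDAC6 or p62/SQSTM1, and imaged.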

In data set [6] the target is AMSH (Homo sapiens, UniProt O95630). The experiment in a line: In vitro AMSH activity assay. The data set is classed as biochemical.
The target of data set [7] is BRCC36 (Homo sapiens, UniProt P46736). Kind of data set: In vitro BRCC36 activity assay. The data set is classed as biochemical. The method, boiled down: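 BRISC complex (BRCC36, KIAA0157, BRCC45, MERIT40) was co-expressed in insect cells and purified to >95% by affinity and size exclusion. 1 nM BRISC was reacted with 80 nM DiUbK63-TAMRA, monitoring TAMRA fluorescence (ex 540/em 590 nm). Data were normalised to DMSO and fitted for IC50. With substrate far below KM, IC50 approximates Ki.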

In data set [8] the target is glyoxalase I (GLO1) (Homo sapiens, UniProt Q04760). Kind of data set: Human Glyoxalase 1 assay. The class given is biochemical. An outline of the steps: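 Recombinant human GLO1 (40 ng) was preincubated 15–20 min with inhibitor in 100 mM sodium phosphate, pH 7.0. Substrate was then added, formed by letting glutathione and methylglyoxal stand 20 min in buffer (≤5% DMSO final). A240 was read every minute for 8 min. Rates were compared with no-inhibitor controls after subtracting no-enzyme background.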

In data set [9] the test system is HDAC6. The experiment in a line: HDAC 6 activity assay. The data set is classed as biochemical.
Data set [10] concerns MMP2. Kind of data set: MMP activity assay. The class given is biochemical, human.
Data set [11] deals with MMP12. Kind of data set: MMP activity assay. The class given is biochemical, human.
Data set [12] relates to carbonic anhydrase II. Kind of data set: hCAII activity assay. The data set is classed as biochemical, human.
The target of data set [13] is Rpn11•Rpn8 heterodimer (Saccharomyces cerevisiae, UniProt P43588). Kind of data set: Rpn11•Rpn8 di-Ub cleavage assay. The data set is classed as biochemical. To be noted: 40 μM, 20 μM or 10 μM. The method, boiled down: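 Purified Rpn11•Rpn8 dimer (5 μM) was incubated at 30°C with K48-linked di-ubiquitin and varying test compound concentrations. The buffer was 40 mM HEPES pH 7.5, 100 mM NaCl, 100 mM KCl, 5% glycerol.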

The target of data set [14] is 26S proteasome (Saccharomyces cerevisiae, UniProt P43588). The data set is classed as biochemical, yeast. To be noted: 20 μM, purified proteasomes. An outline of the steps:
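Alexa488-labelled Rpn10-I27V13Pext (100 nM) was incubated with 10 nM purified yeast 26S proteasome at 30°C, ± 20 μM test compound. Aliquots were taken at 0, 30, 60, 90 and 120 min into SDS sample buffer and resolved by SDS-PAGE. Intact substrate was quantified by fluorescence gel imaging (488/520 nm).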

The subject of data set [15] is HEK293T cells. The experiment in a line: Cellular imaging with optical zinc sensor. The data set is classed as cell-based. To be noted: 10 μM. The method, boiled down: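 HEK293T cells were transfected with a FRET zinc sensor and imaged 24–48 h later at 37°C/5% CO2 in phosphate-free HEPES-buffered HBSS, pH 7.4, with frames every minute. After 5 min resting FRET, 10 μM test compound or 0.5% DMSO was added (n=11 cells each). Calibration used 50 μM TPA, then 0.75 μM pyrithione plus 12 μM buffered zinc. Background-corrected FRET/CFP ratios were normalised to resting; error bars SEM.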

The subject of data set [16] is HCT116 cells. The experiment in a line: Cell growth inhibition, CellTiter-Glo, 72 hours. The data set is classed as cell-based. The conditions noted are these: Homo sapiens, HCT-116, 72 h. An outline of the steps: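 HCT116 cells were exposed to a test-compound concentration series for 72 h in normal or low-serum medium, then mixed with CellTiter-Glo. Luminescence was normalised to DMSO and a dose-response fit gave GI50. Data are n=3 wells, one representative of 3 independent experiments.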

Data set [17] concerns WT or bortezomib-resistant RPE1 cells. The experiment in a line: Cell growth inhibition in WT and bortezomib-resistant RPE1 cells. To be noted: 72 hours. The data set is classed as cell-based. An outline of the steps: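 WT and bortezomib-resistant RPE1 cells received a concentration series of test compound for 72 h before CellTiter-Glo addition. Luminescence was normalised to DMSO control and fitted to a dose-response equation for GI50. Data are n=3 wells, from one representative of 3 independent experiments.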

Data set [18] deals with NCI panel of 60 cancer cell lines. The experiment in a line: NCI panel of 60 cancer cell lines. The conditions noted are these: Homo sapiens, read-out: median GI50 NCI 60 panel. The class given is cell-based.
Data set [19] relates to SR cell line (leukemia). The experiment in a line: NCI 60 panel, SR cell line. The class given is cell-based. To be noted: Homo sapiens, read-out: GI50 SR.
The test system of data set [20] is K562 cell line (leukemia). The experiment in a line: NCI 60 panel, K562 cell line. The class given is cell-based. The conditions noted are these: Homo sapiens, K562, read-out: GI50 K562.
The test system of data set [21] is NCI-H460 (non-small cell lung cancer). The experiment in a line: NCI 60 panel, NCI-H460. The data set is classed as cell-based. The conditions noted are these: Homo sapiens, NCI-H460, read-out: GI50 NCI-H460.
The test system of data set [22] is MCF7 (breast cancer). Kind of data set: NCI 60 panel, MCF7. The class given is cell-based. To be noted: Homo sapiens, MCF7, read-out: GI50 MCF7.
In data set [23] the test system is HCT116 cells. The experiment in a line: Immunoblot of UPS substrates, UPR and apoptosis markers. The data set is classed as cell-based. An outline of the steps:
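HCT116 cells were treated 6 h with 2 or 10 μM test compound, alongside 1 μM bortezomib, 10 μM CB5083 or 2 μg/ml tunicamycin. Lysates were immunoblotted for ubiquitin, p53, Hif1α, PERK, BiP, XBP1s, CHOP and GAPDH. For apoptosis, HCT116 cells were treated 24 h and blotted for PARP1, caspase3, pH2AX and GAPDH.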
A general note: In western blotting, separated proteins are transferred to a membrane and probed.

The subject of data set [24] is angiomotin in 293T cells. Kind of data set: Pulldown of polyubiquitylated protein. The class given is cell-based. To be noted: 8 hours. The method, boiled down:
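293T cells were treated 8 h with test compound, bortezomib or DMSO. Lysis was in 40 mM Tris-HCl pH 7.6, 5 mM NEM, 0.1% NP-40, followed by binding to TUBE2 agarose for 2 h at 4°C. Beads were washed three times in the same buffer with 150 mM NaCl, then eluted in SDS buffer. Eluates were immunoblotted for ubiquitin and angiomotin.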

The conditions of data set [25]: mice ref 49; cited from earlier work.

Like-named read-outs stand apart in the source and are kept apart here. Peptide text beside a SMILES is read from it. * marks the point of attachment. Cbz = O=C(OCc1ccccc1)*

Sequence of Rpn11•Rpn8 heterodimer (P43588 2-239 limits assumed): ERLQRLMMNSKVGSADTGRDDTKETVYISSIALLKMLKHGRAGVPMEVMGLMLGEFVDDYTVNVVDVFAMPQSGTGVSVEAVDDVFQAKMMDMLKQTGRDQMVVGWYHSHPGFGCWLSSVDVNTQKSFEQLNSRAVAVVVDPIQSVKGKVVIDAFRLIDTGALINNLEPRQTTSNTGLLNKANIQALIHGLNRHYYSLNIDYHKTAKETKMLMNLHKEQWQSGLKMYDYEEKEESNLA
Sequence of Rpn11•Rpn8 heterodimer (Q08723 1-179 partner limits assumed): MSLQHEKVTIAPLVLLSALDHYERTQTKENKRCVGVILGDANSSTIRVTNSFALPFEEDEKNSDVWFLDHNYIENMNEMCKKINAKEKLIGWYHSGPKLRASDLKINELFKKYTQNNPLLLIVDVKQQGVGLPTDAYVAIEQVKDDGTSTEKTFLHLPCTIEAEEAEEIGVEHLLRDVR
Sequence of glyoxalase I (GLO1) (Q04760 2-184 limits assumed): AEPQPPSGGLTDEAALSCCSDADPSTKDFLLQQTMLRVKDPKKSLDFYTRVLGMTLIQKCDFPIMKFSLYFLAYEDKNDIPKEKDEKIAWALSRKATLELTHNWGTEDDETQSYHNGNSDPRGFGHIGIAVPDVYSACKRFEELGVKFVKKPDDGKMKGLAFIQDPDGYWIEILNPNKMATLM
Sequence of AMSH (O95630 whole entry): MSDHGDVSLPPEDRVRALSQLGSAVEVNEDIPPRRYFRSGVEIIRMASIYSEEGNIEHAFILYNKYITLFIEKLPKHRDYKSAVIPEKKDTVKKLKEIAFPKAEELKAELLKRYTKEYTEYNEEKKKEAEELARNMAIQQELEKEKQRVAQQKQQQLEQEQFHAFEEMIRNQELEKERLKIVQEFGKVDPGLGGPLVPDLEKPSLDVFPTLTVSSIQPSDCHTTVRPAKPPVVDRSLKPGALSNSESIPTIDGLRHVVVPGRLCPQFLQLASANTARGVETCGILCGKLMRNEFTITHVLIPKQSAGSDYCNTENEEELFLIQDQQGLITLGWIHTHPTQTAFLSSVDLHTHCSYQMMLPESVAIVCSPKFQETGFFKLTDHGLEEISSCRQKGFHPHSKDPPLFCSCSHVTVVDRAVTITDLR

With `O=C(Sc1cccc2cccnc12)c1ccccc1Br` [H18, S-(Quinolin-8-yl) 2-bromobenzothioate], the “effect of Zn(cyclen)^2+ on IC50 for Rpn11” value in [1] is recorded as “shifted the IC50 of both compounds to a higher value”.

With `CC(C)C[C@H](NC(=O)[C@H](Cc1ccccc1)NC(=O)c1cnccn1)B(O)O` [bortezomib, reference compound], the “sensitivity of Nrf1^−/− cell line compared to WT MEF” value in data set [2] is “more sensitive”. Moreover, the “up-regulation of angiomotin ubiquitination at K481” value in [3] turned out to be 2.4 fold.

Take `CC(C)C[C@@H](C=O)NC(=O)[C@H](CC(C)C)NC(=O)[C@H](CC(C)C)NC(=O)OCc1ccccc1` [MG132, reference compound] (Cbz-Leu-Leu-Leu-aldehyde): the “accumulation of Ub^G76V-GFP” value in data set [4] is “strong accumulation”. The “aggresome formation (ubiquitin, HDAC6, p62/SQSTM1 staining)” value in data set [5] was “punctate staining characteristic of aggresomes”.

In the case of `O=C(NCCc1nccs1)c1cnc2c(SSc3cccc4cc(C(=O)NCCc5nccs5)cnc34)cccc2c1` [capzimin], in data set [1], the “mode of inhibition of Rpn11 / 26S proteasome” value is recorded as “uncompetitive inhibitor”. Further, the “mode of inhibition of AMSH” value in data set [6] is “competitive inhibitor”. In addition, the “mode of inhibition of BRCC36” value in [7] was “competitive inhibitor”. The molecule further showed an IC50 in data set [8] of 43 µM. Besides, in data set [9], the “preference for inhibiting Rpn11 compared to HDAC6” value is listed as over 2 log. Further, the “preference for inhibiting Rpn11 compared to MMP2” value in data set [10] was over 2 log. Moreover, in data set [11], the “preference for inhibiting Rpn11 compared to MMP12” value is on record as over 2 log. For the same molecule, the “preference for inhibiting Rpn11 compared to carbonic anhydrase II” value in [12] is over 2 log. For the same molecule, the “inhibition of purified Rpn11•Rpn8 (K48 di-ubiquitin cleavage)” value in data set [13] is “acted directly on Rpn11•Rpn8”. Besides, the “influence on degradation of ubiquitin-independent substrate Rpn10-127^V13Pext” value in data set [14] is “no influence”. For the same molecule, the “reduction in total cellular zinc” value in data set [15] is at most 5%. In [4], the “accumulation of Ub^G76V-GFP” value is recorded as “strong accumulation”. Moreover, the “reversibility of inhibitory effect” value in [4] (after washout) is on record as “reversible after washout”. In addition, the GI50 in [16] (read-out: GI50 HCT116) was about 2 µM; in data set [16] (read-out: GI50 HCT116 low serum) it was 0.6 µM; in [18], 3.3 µM; in [19] it was 0.67 µM; in [20] it was 1 µM; in [21], 0.7 µM. For the same molecule, the GI50 in data set [22] worked out at 1 µM. Also, in [17], the “GI50 against WT versus bortezomib-resistant retinal pigment epithelial cells” value is “same GI50”. Moreover, the “sensitivity of Nrf1^−/− cell line compared to WT MEF” value in data set [2] is reported as “more sensitive”. Further, in data set [3], the “up-regulation of angiomotin ubiquitination at K481” value is listed as ~ 16 fold. Further, the “aggresome formation (ubiquitin, HDAC6, p62/SQSTM1 staining)” value in data set [5] was “punctate staining characteristic of aggresomes”. For the same molecule, in data set [23], the “effect on Nedd8-conjugated Cul1 (cellular Csn5)” value is given as “little effect”. The “accumulation of ubiquitin conjugates and proteasome substrates p53, Hif1α, Nrf2” value in data set [23] (2 or 10 μM, 6 hours) is “caused accumulation”. The “apoptosis (processed caspase 3, cleaved PARP)” value in data set [23] (24 hours) is given as “induced apoptosis”. In addition, in data set [23] (HCT116 and 293T cells), the “unfolded protein response (phosphorylated PERK, XBP1s, CHOP)” value is “provoked a UPR response”. The “accumulation of high molecular weight species of angiomotin” value in [24] was “strong accumulation”.

Regarding `Sc1cccc2cccnc12` [8TQ, quinoline-8-thiol], in data set [1], the “mode of inhibition of Rpn11 / 26S proteasome” value is given as “uncompetitive inhibition” and the “effect of Zn(cyclen)^2+ on IC50 for Rpn11” value was “shifted the IC50 of both compounds to a higher value”. Moreover, the “discrimination between Rpn11, BRCC36 and AMSH” value in data set [1] (details will be published elsewhere) was “did not distinguish between Rpn11, BRCC36, and AMSH”. The inhibition at 200 µM in data set [1] (read-out: inhibition of Rpn11 activity in MBP library screen) is over 50%. In addition, in data set [13], the “inhibition of purified Rpn11•Rpn8 (K48 di-ubiquitin cleavage)” value was “inhibited purified Rpn11•Rpn8 heterodimer”. Moreover, the “clearance of MG132-induced aggresomes after MG132 removal and compound addition” value in data set [5] is “not cleared”. In data set [25], the oral bioavailability entry is listed as “orally bioavailable” and the tolerability entry is listed as “tolerated”.
